Reference: the M2OR odorant receptor database

Tests used:
Settings in all cases: stereoisomer not certain
UniProt Q924X8 = biological target: T1, UniProt Q924X8
T1 sequence (whole entry): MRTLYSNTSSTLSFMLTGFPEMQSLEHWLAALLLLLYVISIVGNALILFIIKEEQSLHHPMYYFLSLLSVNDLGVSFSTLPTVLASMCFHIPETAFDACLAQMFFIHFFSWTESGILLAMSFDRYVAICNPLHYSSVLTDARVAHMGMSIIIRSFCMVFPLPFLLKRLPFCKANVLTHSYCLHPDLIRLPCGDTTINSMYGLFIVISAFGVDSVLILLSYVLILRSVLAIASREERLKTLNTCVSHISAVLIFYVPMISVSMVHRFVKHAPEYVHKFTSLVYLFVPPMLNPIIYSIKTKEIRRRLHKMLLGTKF
Summary of the method: (§1)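 Each receptor–molecule pair is labelled responsive or non-responsive (inactive) according to whether the original authors judged the measured signal statistically different from baseline. The data were taken from the main text and supplementary material of published papers and checked for typos and inconsistencies. Assay methods differed by source, with transient luciferase assays in mammalian cell lines being common.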

UniProt Q99NH4 = biological target: T2, UniProt Q99NH4
T2 sequence (whole entry): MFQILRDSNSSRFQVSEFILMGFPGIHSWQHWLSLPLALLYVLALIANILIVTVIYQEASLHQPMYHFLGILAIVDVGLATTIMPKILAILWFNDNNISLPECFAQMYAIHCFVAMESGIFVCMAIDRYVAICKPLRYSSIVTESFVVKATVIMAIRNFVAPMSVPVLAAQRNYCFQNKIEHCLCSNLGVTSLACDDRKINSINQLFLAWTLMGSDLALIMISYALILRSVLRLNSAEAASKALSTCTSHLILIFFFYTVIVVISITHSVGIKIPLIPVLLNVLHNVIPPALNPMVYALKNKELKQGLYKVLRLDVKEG
Summary of the method: as §1

UniProt Q9WU94 = biological target: T3, UniProt Q9WU94
T3 sequence (whole entry): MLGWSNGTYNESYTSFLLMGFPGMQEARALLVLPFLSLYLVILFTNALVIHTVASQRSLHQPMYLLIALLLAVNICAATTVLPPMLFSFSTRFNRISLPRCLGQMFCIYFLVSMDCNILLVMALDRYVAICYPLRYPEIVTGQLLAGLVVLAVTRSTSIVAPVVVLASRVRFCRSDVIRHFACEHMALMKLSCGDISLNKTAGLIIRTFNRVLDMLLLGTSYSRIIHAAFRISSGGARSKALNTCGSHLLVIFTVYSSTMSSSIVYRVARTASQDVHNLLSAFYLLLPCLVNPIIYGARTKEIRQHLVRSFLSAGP
Summary of the method: as §1

UniProt Q9WVD7 = biological target: T4, UniProt Q9WVD7
T4 sequence (whole entry): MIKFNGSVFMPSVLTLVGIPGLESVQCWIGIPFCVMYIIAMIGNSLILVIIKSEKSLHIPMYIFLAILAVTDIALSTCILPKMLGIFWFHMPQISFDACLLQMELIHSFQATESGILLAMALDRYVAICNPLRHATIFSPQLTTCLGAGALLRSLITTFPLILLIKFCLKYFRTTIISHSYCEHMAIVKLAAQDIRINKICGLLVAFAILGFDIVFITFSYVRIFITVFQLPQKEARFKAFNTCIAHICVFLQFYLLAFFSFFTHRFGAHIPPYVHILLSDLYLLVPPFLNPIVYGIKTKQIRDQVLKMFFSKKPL
Summary of the method: as §1

UniProt Q9EPN9 = biological target: T5, UniProt Q9EPN9
T5 sequence (whole entry): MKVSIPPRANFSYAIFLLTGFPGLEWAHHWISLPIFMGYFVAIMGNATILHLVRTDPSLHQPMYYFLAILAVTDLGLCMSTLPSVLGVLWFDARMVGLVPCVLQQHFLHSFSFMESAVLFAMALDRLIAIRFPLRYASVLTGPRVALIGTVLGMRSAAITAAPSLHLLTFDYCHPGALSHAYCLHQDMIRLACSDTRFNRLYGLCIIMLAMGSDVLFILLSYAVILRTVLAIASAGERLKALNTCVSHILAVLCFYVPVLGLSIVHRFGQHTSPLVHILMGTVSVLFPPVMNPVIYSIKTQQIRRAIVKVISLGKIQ
Summary of the method: as §1

UniProt Q9R0K2 = biological target: UniProt Q9R0K2
Summary of the method: as §1

UniProt Q9WU86 = biological target: T6, UniProt Q9WU86
T6 sequence (whole entry): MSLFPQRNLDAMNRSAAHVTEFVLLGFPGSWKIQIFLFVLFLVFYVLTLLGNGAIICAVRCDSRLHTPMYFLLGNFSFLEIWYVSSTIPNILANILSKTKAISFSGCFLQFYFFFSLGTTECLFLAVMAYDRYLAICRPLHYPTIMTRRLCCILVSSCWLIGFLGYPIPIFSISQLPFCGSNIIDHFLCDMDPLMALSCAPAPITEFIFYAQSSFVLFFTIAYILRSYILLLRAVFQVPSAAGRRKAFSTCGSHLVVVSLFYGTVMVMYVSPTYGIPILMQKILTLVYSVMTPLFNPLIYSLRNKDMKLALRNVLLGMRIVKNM
Summary of the method: as §1

UniProt Q9WVD9 = biological target: UniProt Q9WVD9
Summary of the method: as §1

UniProt Q9WVN5 = biological target: T7, UniProt Q9WVN5
T7 sequence (whole entry): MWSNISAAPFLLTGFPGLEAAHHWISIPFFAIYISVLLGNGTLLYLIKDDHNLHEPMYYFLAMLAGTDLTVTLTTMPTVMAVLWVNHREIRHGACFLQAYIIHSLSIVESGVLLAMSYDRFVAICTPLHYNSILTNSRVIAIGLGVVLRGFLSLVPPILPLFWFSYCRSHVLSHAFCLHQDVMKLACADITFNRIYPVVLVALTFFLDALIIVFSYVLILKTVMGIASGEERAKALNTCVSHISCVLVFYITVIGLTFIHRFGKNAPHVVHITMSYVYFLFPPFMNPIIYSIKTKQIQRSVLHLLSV
Summary of the method: as §1

UniProt Q924H8 = biological target: T8, UniProt Q924H8
T8 sequence (whole entry): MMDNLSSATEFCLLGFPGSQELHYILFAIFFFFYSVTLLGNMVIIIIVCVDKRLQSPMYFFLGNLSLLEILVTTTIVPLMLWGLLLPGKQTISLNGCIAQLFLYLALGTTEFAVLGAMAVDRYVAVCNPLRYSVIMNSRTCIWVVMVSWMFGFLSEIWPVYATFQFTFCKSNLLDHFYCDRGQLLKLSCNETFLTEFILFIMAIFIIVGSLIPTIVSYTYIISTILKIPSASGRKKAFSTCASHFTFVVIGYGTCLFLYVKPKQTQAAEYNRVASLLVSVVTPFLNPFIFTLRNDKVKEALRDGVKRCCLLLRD
Summary of the method: as §1

Measured: odorant receptor agonist call

Chain of UniProt Q9R0K2 (Q9R0K2 as listed by the source): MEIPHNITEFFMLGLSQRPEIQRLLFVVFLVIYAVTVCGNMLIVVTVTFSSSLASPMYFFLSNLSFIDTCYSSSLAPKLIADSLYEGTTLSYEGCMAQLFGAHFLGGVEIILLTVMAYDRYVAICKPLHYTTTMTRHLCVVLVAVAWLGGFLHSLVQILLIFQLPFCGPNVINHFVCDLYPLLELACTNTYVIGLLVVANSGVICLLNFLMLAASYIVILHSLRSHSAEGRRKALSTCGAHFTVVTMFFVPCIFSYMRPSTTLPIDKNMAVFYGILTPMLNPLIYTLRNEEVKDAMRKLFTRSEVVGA
Chain of UniProt Q9WVD9 (Q9WVD9 as listed by the source): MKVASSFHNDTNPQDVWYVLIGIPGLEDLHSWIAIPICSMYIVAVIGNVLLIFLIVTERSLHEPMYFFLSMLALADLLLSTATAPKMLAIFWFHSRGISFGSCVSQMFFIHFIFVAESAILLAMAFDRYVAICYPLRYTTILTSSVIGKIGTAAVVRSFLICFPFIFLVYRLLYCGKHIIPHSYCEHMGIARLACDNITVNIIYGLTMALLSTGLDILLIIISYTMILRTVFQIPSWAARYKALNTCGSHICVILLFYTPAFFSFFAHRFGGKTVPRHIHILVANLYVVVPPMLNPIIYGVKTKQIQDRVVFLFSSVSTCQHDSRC

O=C(O)CCCBr
active: UniProt Q924X8
inactive: UniProt Q99NH4 | UniProt Q9WU94 | UniProt Q9WVD7

CCC(C(=O)O)c1ccccc1 (stereo not drawn)
inactive: UniProt Q9R0K2 | UniProt Q9WU86 | UniProt Q9WVD9 | UniProt Q9WVN5
active: UniProt Q9EPN9

CC(=O)Oc1ccccc1
active: UniProt Q9WU86
inactive: UniProt Q924H8 | UniProt Q9EPN9 | UniProt Q9R0K2 | UniProt Q9WVD9 | UniProt Q9WVN5

O=C(O)CCCCBr
active: UniProt Q924X8
inactive: UniProt Q99NH4 | UniProt Q9WU94 | UniProt Q9WVD7

CCCCCCCCCCCC(=O)O
inactive: UniProt Q99NH4

CCCC(=O)C(C)=O
inactive: UniProt Q924H8 | UniProt Q9EPN9 | UniProt Q9R0K2 | UniProt Q9WU86 | UniProt Q9WVD9 | UniProt Q9WVN5

O=C(O)CCCCCC(=O)O
active: UniProt Q924X8
inactive: UniProt Q99NH4 | UniProt Q9WU94 | UniProt Q9WVD7

O=C1Cc2ccccc2O1
inactive: UniProt Q924H8 | UniProt Q9EPN9 | UniProt Q9R0K2 | UniProt Q9WU86 | UniProt Q9WVD9
active: UniProt Q9WVN5

O=C([O-])CCC(=O)[O-].[H+].[H+]
inactive: UniProt Q99NH4

CCCCCCCC(C)=O
inactive: UniProt Q924H8 | UniProt Q9EPN9 | UniProt Q9R0K2 | UniProt Q9WU86 | UniProt Q9WVD9 | UniProt Q9WVN5

CCCCCCCCS
inactive: UniProt Q924H8 | UniProt Q9EPN9 | UniProt Q9R0K2 | UniProt Q9WU86 | UniProt Q9WVD9 | UniProt Q9WVN5

CCCCOC=O
inactive: UniProt Q924H8 | UniProt Q9EPN9 | UniProt Q9R0K2 | UniProt Q9WU86 | UniProt Q9WVD9 | UniProt Q9WVN5

O=C(c1ccccc1)c1ccccc1
inactive: UniProt Q924H8 | UniProt Q9EPN9 | UniProt Q9R0K2 | UniProt Q9WU86 | UniProt Q9WVD9 | UniProt Q9WVN5

CCCCCOC(=O)CCCCC
inactive: UniProt Q924H8 | UniProt Q9EPN9 | UniProt Q9R0K2 | UniProt Q9WU86 | UniProt Q9WVD9 | UniProt Q9WVN5

CCCCCCOC(C)=O
inactive: UniProt Q924H8 | UniProt Q9EPN9 | UniProt Q9R0K2 | UniProt Q9WU86 | UniProt Q9WVD9 | UniProt Q9WVN5

CCCCCCC(=O)[O-].[H+]
inactive: UniProt Q924X8 | UniProt Q9EPN9 | UniProt Q9R0K2 | UniProt Q9WU86 | UniProt Q9WU94
active: UniProt Q9WVD7 | UniProt Q9WVD9 | UniProt Q9WVN5

CCCCCCC(C)=O
inactive: UniProt Q924H8 | UniProt Q9EPN9 | UniProt Q9R0K2 | UniProt Q9WU86 | UniProt Q9WVD9 | UniProt Q9WVN5

O=C(O)CCCCCCCCCBr
inactive: UniProt Q99NH4

CCCCOC(=O)CCC
inactive: UniProt Q9WU94

O=C(O)CCCCCCCCCCC(=O)O
inactive: UniProt Q99NH4

CCCCCCCCCCC(=O)O
inactive: UniProt Q99NH4

O=C(O)CCCCCCCCCC(=O)O
inactive: UniProt Q99NH4

CCCC(C)=O
inactive: UniProt Q9EPN9 | UniProt Q9R0K2 | UniProt Q9WU86 | UniProt Q9WU94 | UniProt Q9WVD9 | UniProt Q9WVN5
